This passage reports Activity and Ratio results from ChEMBL document CHEMBL1156469 (2007).

The nature of assay [1]: Reversal of increase in pBMP2 expression in mouse MC3T3-E1 cells expressing small interfering RNA for FOXA1 protein at 1 uM by luciferase method. Type of assay: functional, cell-based.
Assay [2] deals with Osteoblast. Put plainly: Effect on fibronectin 1 gene expression in rat primary osteoblast cells assessed as expression ratio of treated to untreated control by microarray analysis. The format is functional.
The test system of assay [3] is Osteoblast. The experiment in a line: Effect on bone morphogenetic protein 3 gene expression in rat primary osteoblast cells assessed as expression ratio of treated to untreated control by microarray analysis. Type of assay: functional.
Assay [4] deals with RAC-alpha serine/threonine-protein kinase (Homo sapiens) (UniProt P31749). The experiment in a line: Enhancement of Akt inactivation in human MDA-MB-231 cells transfected with dominant negative Akt mutant. Type of assay: cell-based. The method in brief:
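MDA-MB-231 cells transfected with vector, constitutively active Akt or dominant negative Akt, treated ± compound; analyzed by Western blotting and BMP-2 promoter luciferase activity.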

Assay [5] deals with T1, Alkaline phosphatase (Mus musculus) (UniProt Q9EQ79).
T1 sequence (whole entry): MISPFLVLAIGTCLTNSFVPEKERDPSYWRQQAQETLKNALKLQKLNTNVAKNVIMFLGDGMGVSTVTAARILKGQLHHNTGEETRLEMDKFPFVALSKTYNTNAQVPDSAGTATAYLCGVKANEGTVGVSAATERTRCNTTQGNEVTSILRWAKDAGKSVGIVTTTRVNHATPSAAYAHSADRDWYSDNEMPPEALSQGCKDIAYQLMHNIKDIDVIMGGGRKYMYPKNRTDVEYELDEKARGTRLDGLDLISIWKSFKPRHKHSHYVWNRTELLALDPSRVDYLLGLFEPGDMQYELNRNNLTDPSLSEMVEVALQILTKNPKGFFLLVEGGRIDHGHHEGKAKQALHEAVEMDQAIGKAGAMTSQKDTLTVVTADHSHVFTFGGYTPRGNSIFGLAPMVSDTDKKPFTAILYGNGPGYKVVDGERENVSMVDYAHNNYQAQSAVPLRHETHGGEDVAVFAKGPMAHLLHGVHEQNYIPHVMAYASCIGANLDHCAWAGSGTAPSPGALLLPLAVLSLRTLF
The experiment in a line: Inhibition of induction of ALP activity in mouse MC3T3-E1 cells at 1 uM after 48 hrs in presence of noggin. The format is cell-based.

Assay [6] addresses T2, Estrogen receptor (Mus musculus) (UniProt P19785).
T2 sequence (whole entry): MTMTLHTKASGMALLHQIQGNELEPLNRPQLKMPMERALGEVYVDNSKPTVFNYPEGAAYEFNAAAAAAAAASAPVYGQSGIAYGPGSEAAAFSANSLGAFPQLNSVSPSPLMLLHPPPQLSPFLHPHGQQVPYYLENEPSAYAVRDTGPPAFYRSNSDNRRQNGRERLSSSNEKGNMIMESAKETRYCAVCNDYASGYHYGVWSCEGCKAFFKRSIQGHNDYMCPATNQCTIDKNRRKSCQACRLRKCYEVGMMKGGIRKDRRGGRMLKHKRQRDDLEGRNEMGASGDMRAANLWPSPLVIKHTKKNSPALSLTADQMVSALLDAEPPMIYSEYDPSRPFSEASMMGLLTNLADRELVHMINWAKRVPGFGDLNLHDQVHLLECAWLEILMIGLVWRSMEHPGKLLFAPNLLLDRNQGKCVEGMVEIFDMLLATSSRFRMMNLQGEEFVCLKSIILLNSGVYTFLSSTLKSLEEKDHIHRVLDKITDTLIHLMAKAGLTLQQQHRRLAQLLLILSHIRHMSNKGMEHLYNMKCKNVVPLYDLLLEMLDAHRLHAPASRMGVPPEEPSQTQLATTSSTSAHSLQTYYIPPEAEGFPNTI
The experiment in a line: Reversal of increase in DNA-binding activity of ERalpha in nuclear extracts of mouse MC3T3-E1 cells transfected with dominant-negative mutant Src expression vector by electrophoretic mobility shift assays. The format is cell-based. The method in brief:
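Nuclear extracts of MC3T3-E1 cells. ER-binding probe [α-32P]dCTP end-labeled, 20-min binding at room temperature, 5-fold unlabeled competitor where used. Complexes resolved on 5% nondenaturing PAGE in Tris-borate-EDTA pH 8.3, then autoradiography.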

In assay [7] the test system is Osteoblast. The experiment in a line: Inhibition of antiapoptotic activity in rat primary osteoblast cells at 1 uM after 48 hrs in presence of BMP2-specific neutralizing antibody. The format is functional, cell-based.
The test system of assay [8] is Osteoblast. The experiment in a line: Effect on integrin alpha 2b gene expression in rat primary osteoblast cells assessed as expression ratio of treated to untreated control by microarray analysis. Type of assay: functional. The method in brief:
(§1)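 Resveratrol-treated and vehicle-treated primary osteoblasts were profiled on a mouse osteogenesis-focused cDNA array (GEArray Q series) built to track gene expression during osteogenic differentiation. Each gene's signal in treated cells was expressed as a ratio to untreated control.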

The test system of assay [9] is Osteoblast. The experiment in a line: Effect on vascular cell adhesion molecule 1 gene expression in rat primary osteoblast cells assessed as expression ratio of treated to untreated control by microarray analysis. The format is functional. In a few lines: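 GEArray Q series Mouse Osteogenesis cDNA array profiling osteogenic-differentiation genes in treated versus vehicle-treated primary osteoblasts.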

Assay [10] has as its system Osteoblast. Put plainly: Inhibition of antiapoptotic activity in rat primary osteoblast cells at 1 uM after 48 hrs in presence of noggin. Type of assay: functional, cell-based.
Assay [11] relates to Osteoblast. The experiment in a line: Effect on bone morphogenetic protein 5 gene expression in rat primary osteoblast cells assessed as expression ratio of treated to untreated control by microarray analysis. The format is functional.
The next assay has as its system Rattus norvegicus. The experiment in a line: Increase in serum BMP2 levels in ovariectomized Wistar rat at 10 mg/kg, po after 10 weeks by ELISA relative to sham operated control. Type of assay: functional, organism-based. Also noted: dose 10 mg/kg. The method in brief:
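Ovariectomized rats given indicated doses or estrogen by oral feeding; serum BMP-2 by ELISA 10 weeks after surgery; compared with sham-operated group; n = 8/group, means ± S.D.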

In assay [12] the test system is Osteoblast. The experiment in a line: Effect on matrix metalloprotease 10 gene expression in rat primary osteoblast cells assessed as expression ratio of treated to untreated control by microarray analysis. The format is functional. In a few lines:
as §1

Assay [13] concerns Osteoblast. The experiment in a line: Effect on matrix metalloprotease 9 gene expression in rat primary osteoblast cells assessed as expression ratio of treated to untreated control by microarray analysis. Type of assay: functional. In a few lines: as §1
For another assay, the system named is MCF7. Put plainly: Antitumor activity against human MCF7 cells xenografted in SCID mouse orthotropic model assessed as inhibition of 17beta estradiol-induced tumor weight at 10 mg/kg for 2 days. Type of assay: functional. Also noted: scale not given: the % may be the effect or the level left. The method in brief:
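Tumor cells were inoculated orthotopically into the mammary fat pad of 6-week-old female SCID mice. […] Tumor volume was calculated as LW2/2. Tumor formation was scored as mice with tumors per total (20 per group), and tumor weight as mean ± S.D. Groups were compared by one-way ANOVA with LSD post-hoc comparisons.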

For the next assay, the system named is MG-63. Put plainly: Increase in osteopontin levels in human MG63 cells at 1 uM after 72 hrs by ELISA. The format is functional, cell-based. In a few lines: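 Cells treated with 1 μm for 72 h; osteocalcin or osteopontin in culture medium by sandwich ELISA, HRP-streptavidin/TMB, 450 nm; percent change versus untreated control.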
In a further assay the test system is MC3T3-E1. Put plainly: Increase in BMP2 expression in mouse MC3T3-E1 cells expressing pBMP2delta3 mutant at 1 uM after 4 hrs by luciferase method relative to control. Type of assay: functional, cell-based. The method in brief:
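MC3T3-E1 cells transfected with BMP-2 promoter–luciferase constructs (full promoter or deletions), treated with 1 μm or vehicle for 4 h; Dual-Luciferase assay; means ± S.D.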

The subject of assay [14] is Osteoblast. The experiment in a line: Effect on integrin alpha V gene expression in rat primary osteoblast cells assessed as expression ratio of treated to untreated control by microarray analysis. The format is functional. In a few lines:
as §1

Assay [15] concerns the target T1, Alkaline phosphatase (Mus musculus). The experiment in a line: Increase in ALP activity in mouse MC3T3-E1 cells at 0.1 to 10 uM after 7 days. The format is cell-based.

The source made the active and inactive calls. The rule behind the calls is not given here.

Sequence of RAC-alpha serine/threonine-protein kinase (Homo sapiens) (P31749 whole entry): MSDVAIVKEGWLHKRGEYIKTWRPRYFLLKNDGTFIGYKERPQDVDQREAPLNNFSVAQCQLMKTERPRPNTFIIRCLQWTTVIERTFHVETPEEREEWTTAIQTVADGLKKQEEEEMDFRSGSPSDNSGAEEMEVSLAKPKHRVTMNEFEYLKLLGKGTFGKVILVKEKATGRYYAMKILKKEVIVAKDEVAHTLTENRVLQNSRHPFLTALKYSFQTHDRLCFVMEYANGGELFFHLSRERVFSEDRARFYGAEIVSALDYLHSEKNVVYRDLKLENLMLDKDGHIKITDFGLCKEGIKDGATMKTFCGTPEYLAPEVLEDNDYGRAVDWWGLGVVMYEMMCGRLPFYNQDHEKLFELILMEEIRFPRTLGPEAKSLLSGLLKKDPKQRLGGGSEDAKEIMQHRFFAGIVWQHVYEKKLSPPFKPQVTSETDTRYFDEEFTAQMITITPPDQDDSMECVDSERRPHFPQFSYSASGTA

For `Oc1ccc(/C=C/c2cc(O)cc(O)c2)cc1` [RESVERATROL], the outcome (in assay [1]; in assay [4]; in assay [5]; in assay [6]; in the assay with Osteoblast [7]; in the assay on Osteoblast [10]) was Active. Also, the outcome (in the assay on Rattus norvegicus; in the assay on MG-63; in assay [15]) was Active. The Ratio in the assay with Osteoblast [2] is 8.76; with Osteoblast [3], 0.27; with Osteoblast [8] it was 0.57; in the assay on Osteoblast [9], 0.46; with Osteoblast [11], 0.97; in the assay on Osteoblast [12], 1. The Ratio with Osteoblast [13] was determined as 0.43; with Osteoblast [14] it was 4.64. Besides, the Activity in the assay on MCF7 came out at 54.6%. The result in the assay on MC3T3-E1 was inactive.
